The values below come from ChEMBL document CHEMBL4043246, “Discovery of novel [1,2,4]triazolo[4,3-a]quinoxaline aminophenyl derivatives as BET inhibitors for cancer treatment” (Bioorg Med Chem Lett, 2017).

The target of data set [1] is Bromodomain-containing protein 4 (Homo sapiens, UniProt O60885). Briefly: Inhibition of BRD4 BD1-BD2 (unknown origin) using tetraacetylated histone peptide as substrate after 2 hrs by alphascreen assay.
Data set [2] in a line: Antiproliferative activity against human TY82 cells. In kind it is functional, cell-based.
The test system of a further data set is THP-1. The experiment in a line: Antiproliferative activity against human THP1 cells. In kind it is functional, cell-based.
A short description of data set [3]: Stability in mouse liver microsomes assessed as parent compound remaining after 30 mins. The class given is ADME, microsome. Particulars: read-out: Stability. The gist of the method:
(§1)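 Incubated in vitro with mouse, rat or human liver microsomes for 30 minutes. Result expressed as percent of parent compound remaining.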

A short description of data set [4]: Stability in rat liver microsomes assessed as parent compound remaining after 30 mins. In kind it is ADME, microsome. Particulars: read-out: Stability. The gist of the method: as §1
(Liver microsomes are a subcellular fraction often used to study metabolism.)

The nature of data set [5]: Stability in human liver microsomes assessed as parent compound remaining after 30 mins. In kind it is ADME, microsome. The note with it: read-out: Stability. The gist of the method: as §1
A short description of data set [6]: Half life in rat at 2 mg/kg, iv. The class given is ADME, organism-based. Particulars: in vivo. Summed up: (§2)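 Rat pharmacokinetics with single intravenous (2 mg/kg) or oral (5 or 20 mg/kg) dosing. Terminal half-life is reported in hours.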
Data set [7] in a line: AUCt in rat at 2 mg/kg, iv. In kind it is ADME, organism-based. Particulars: in vivo. The gist of the method: (§3)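 Rat pharmacokinetics with single dosing, either intravenous at 2 mg/kg or oral at 5 or 20 mg/kg. AUC is reported both to the last time point (AUCt) and extrapolated to infinity, in ug.hr/mL.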
Data set [8] in a line: AUCinfinity in rat at 2 mg/kg, iv. The note with it: in vivo. On the set-up: dose 2 mg/kg, time infinity, route intravenous. The class given is ADME, organism-based. The gist of the method: as §3
Data set [9] is described as follows: Clearance in rat at 2 mg/kg, iv. In kind it is ADME, organism-based. Particulars: in vivo.
A short description of data set [10]: Volume of distribution at steady state in rat at 2 mg/kg, iv. The class given is ADME, organism-based. Particulars: in vivo, read-out: Vdss. Summed up:
(§4)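 Rat pharmacokinetics after a single intravenous dose of 2 mg/kg or oral doses of 5 mg/kg and 20 mg/kg. Reported parameters are Tmax, Cmax, T1/2, AUCt, AUC∞, CL, Vss and F(%). CL, Vss and F come from the intravenous/oral 2 and 5 mg/kg arms.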

Data set [11] has as its system Rattus norvegicus. The experiment in a line: Tmax in rat at 5 mg/kg, po. The class given is ADME, organism-based. Particulars: in vivo. Summed up:
as §4

For data set [12], the system named is Rattus norvegicus. The experiment in a line: Cmax in rat at 5 mg/kg, po. The class given is ADME, organism-based. The note with it: in vivo. Set-up: dose 5 mg/kg, route oral. Summed up:
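Peak plasma level after single oral dosing in rat at 5 or 20 mg/kg. Cmax is given in mg/mL as printed, with Tmax in hours.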

For data set [13], the system named is Rattus norvegicus. Briefly: Half life in rat at 5 mg/kg, po. In kind it is ADME, organism-based. Particulars: in vivo. The gist of the method:
as §2

The nature of data set [14]: AUCt in rat at 5 mg/kg, po. Particulars: in vivo. The class given is ADME, organism-based. Summed up:
as §3

Data set [15] concerns Rattus norvegicus. Briefly: AUCinfinity in rat at 5 mg/kg, po. In kind it is ADME, organism-based. On the set-up: dose 5 mg/kg, time infinity, route oral. The note with it: in vivo. The gist of the method: as §3
Data set [16] in a line: Oral bioavailability in rat at 5 mg/kg. The class given is ADME, organism-based. Particulars: in vivo. Summed up:
as §4

In turn, `CC(C)(C)OC(=O)NCc1cccc(Nc2nc3ccccc3n3c(-c4ccccc4)nnc23)c1` yielded an IC50 in data set [1] greater than 10 µM.

In the case of `Cc1nnc2c(Nc3ccc(NC(=O)OC(C)(C)C)cc3)nc3ccccc3n12`, the 50% inhibitory concentration (IC50) in [1] was 6.4 µM; in data set [2] it was greater than 10 µM.

For the compound `Cc1nnc2c(Nc3cccc(CNC(=O)c4ccccc4)c3)nc3ccccc3n12`, the half-inhibitory concentration (IC50) in [1] came out at 0.64 µM; in [2], 8.6 µM.

Take `Cc1nnc2c(Nc3cccc(NC(=O)OC(C)(C)C)c3)nc3ccccc3n12`: the results for the half-maximal inhibitory concentration (IC50) in data set [1] and in data set [2] were 0.12 µM and greater than 10 µM, respectively.

As to `Cc1sc2c(c1C)C(c1ccc(Cl)cc1)=N[C@@H](CC(=O)Nc1ccc(O)cc1)c1nnc(C)n1-2` [BIRABRESIB], the IC50 is 0.067 µM in [2] and 0.033 µM in the data set with THP-1.

With `Cc1nnc2c(Nc3ccc(CNC(=O)OC(C)(C)C)cc3)nc3ccccc3n12`, the half-inhibitory concentration (IC50) in data set [1] was 2.7 µM; in data set [2] it was greater than 10 µM.

Regarding `CCOC(=O)NCc1cccc(Nc2nc3ccccc3n3c(C)nnc23)c1`, the IC50 is 0.16 µM in data set [1], greater than 10 µM in data set [2] and greater than 10 µM with THP-1.

For `Cc1nnc2c(Nc3cccc(CNC(=O)OC(C)(C)C)c3)nccn12`, the IC50 is 1.5 µM in data set [1] and greater than 10 µM in data set [2].

In turn, `CC(C)(C)OC(=O)NCc1cccc(Nc2nc3ccccc3n3c(C(F)(F)F)nnc23)c1` showed an IC50 in data set [1] greater than 10 µM.

In the case of `CCNC(=O)C[C@@H]1N=C(c2ccc(Cl)cc2)c2cc(OC)ccc2-n2c(C)nnc21` [MOLIBRESIB], the IC50 in data set [2] was 0.39 µM; with THP-1, 0.29 µM.

On to `Cc1nnc2c(Nc3cccc(CNC(=O)C(C)(C)C)c3)nc3ccccc3n12`, for which the results for the IC50 in data set [1] and in data set [2] were 0.097 µM and greater than 10 µM, respectively.

In the case of `CC(C)(C)OC(=O)NCc1cccc(Nc2nc3ccccc3n3cnnc23)c1`, the IC50 in [1] was greater than 10 µM.

As for `Cc1nnc2c(Nc3cccc(CN)c3)nc3ccccc3n12`, the IC50 in [1] was 0.35 µM; in data set [2], greater than 10 µM.

Take `CC(=O)NCc1cccc(Nc2nc3ccccc3n3c(C)nnc23)c1`: the values for the IC50 in data set [1] and in data set [2] were 0.53 µM and greater than 10 µM, respectively.

As to `Cc1nnc2c(Nc3cccc(CNC(=O)OC(C)(C)C)c3)nc3ccccc3n12`, the IC50 in data set [1] is 0.017 to 0.068 µM; in data set [2], 2.5 to 7.1 µM; in the data set with THP-1 it was 3.4 µM. Besides, the remaining at 0.5 h in data set [3] is 0.12%; in [4], 0.19%; in [5], 27%. The same compound had a half-life in [6] of 0.72 h. Moreover, the exposure AUC(0-t) in data set [7] was found to be 4020 ng·h/mL; in data set [14], 2110 ng·h/mL. Besides, the total exposure AUC(0-inf) in data set [8] is 4020 ng·h/mL. This compound had a clearance in [9] of 8.33 mL/min/kg. Also, the Vd in [10] was determined as 0.46 L/kg. In the data set with Rattus norvegicus [11], the time to peak (Tmax) came to 3.42 h. Further, the concentration in the data set with Rattus norvegicus [12] peaked (Cmax) at 340 ng/mL. Further, the t1/2 in the data set with Rattus norvegicus [13] was determined as 3.69 h. The compound also displayed an AUC in the data set with Rattus norvegicus [15] of 2390 ng·h/mL. In data set [16], this compound had a bioavailability of 20.9%.

For the compound `CCC(=O)NCc1cccc(Nc2nc3ccccc3n3c(C)nnc23)c1`, the IC50 in data set [1] is 0.2 µM; in data set [2], 7.6 µM.

`CCc1nnc2c(Nc3cccc(CNC(=O)OC(C)(C)C)c3)nc3ccccc3n12` showed an IC50 in [1] greater than 10 µM.

A word on the IC50: it is the concentration needed to halve the response being measured. Low readings indicate inhibition by little substance, high ones a need for much substance. By half-life is commonly meant the time in which the quantity being followed falls by half. A higher half-life goes with slow loss. A word on the AUC(0-t): it is exposure summed from dosing to a finite time, without extrapolation to infinity. What is called AUC(0-inf) is the area under the concentration-time curve extrapolated to infinity. Lower therefore signals less exposure. For orientation: clearance means the rate of elimination divided by the concentration. The low end stands for inefficient removal, the high end for efficient removal. Broadly, the Tmax is the time from dosing to the highest level. As usually defined, the Cmax is the highest concentration seen after dosing. A word on the AUC: it is concentration integrated over time. Higher therefore signals more exposure. What is called bioavailability is the share of a dose that reaches the circulation, judged against a reference dose that is usually intravenous.
